Published values pooled from the literature.
Each line is one published result; the experiments were not run side by side.
Target: Ephrin type-A receptor 5 (EPHA5, Homo sapiens, UniProt P54756)

test	setting	remaining binding	SMILES
binding, competition with immobilised ligand	1 µM	98%	O=C(c1ccc(Nc2ncc(Cl)c(-c3ccc(Cl)s3)n2)cc1)N1CCC(N2CCCC2)CC1
binding, competition with immobilised ligand	1 µM	100%	O=C(Nc1c[nH]nc1C(=O)NC1CCNCC1)c1cc(F)cc(F)c1
binding	1 µM	100%	CN(C)c1ncc(F)c(-c2cnn3ncccc23)n1
cell-free assay, competition with immobilised ligand	1 µM	64%	CCC(=N\O)/C(C)=C/c1ccc(F)cc1
binding	1 µM	100%	N[C@@H]1CCN(c2nccc(-c3cnn4ncccc34)n2)C1
binding, competition with immobilised ligand	1 µM	100%	CCN1CCN(Cc2ccc(C(=O)Nc3ccc(C)c(Oc4ccc5c(c4)CC(=O)N5)c3)cc2C(F)(F)F)CC1
cell-free assay, competition with immobilised ligand	0.1 µM	92.4%	Cc1cc(C)c(-n2ccn3nc(-c4cccnc4)cc23)cc1NC(=O)c1cc(C#N)cc(S(F)(F)(F)(F)F)c1
binding, competition with immobilised ligand	1 µM	100%	COc1cnc(Nc2cccc(S(N)(=O)=O)c2)nc1N1CCN(c2ccccc2)C(=O)C1
binding	1 µM	100%	CC1CCCN1c1nccc(-c2cnn3ncccc23)n1 (centres unmarked)
cell-free assay, competition with immobilised ligand	1 µM	100%	CC1=C(C#N)[C@@H](c2ccc3[nH]nc(C)c3c2)C(C#N)=C(c2ccc(Cl)cc2)N1
binding, competition with immobilised ligand	1 µM	88%	O=C(NCCCN1CCOCC1)c1ccc(Nc2nccc(-c3cc4ccccc4s3)n2)cc1
cell-free assay, competition with immobilised ligand	1 µM	94%	CNC(=O)Nc1ccc2c(c1)[C@@]1(CC2)OC(=O)N(CC(=O)N(Cc2ccc(F)cc2)[C@@H](C)C(F)(F)F)C1=O
cell-free assay, competition with immobilised ligand	5 µM	90%	FC(F)(F)Oc1cccc(-c2cnc3ccc(-c4ccncc4)nn23)c1
binding	1 µM	100%	COc1ccnn2ncc(-c3ccnc(N(C)C)n3)c12
cell-free assay, competition with immobilised ligand	1 µM	98.5%	COc1cccc(CNC(=O)c2nc3scc(COCc4ccc(C(=O)O)cc4)c3c(=O)[nH]2)c1
binding, competition with immobilised ligand	1 µM	100%	CNC(=O)[C@@H]1CC[C@@H](n2c(-c3ccc4cnccc4c3)nc3ccc(C(=O)NCc4cccc(C(N)=O)c4)cc32)C1
binding	1 µM	100%	CN(c1nccc(-c2cnn3ncccc23)n1)C1CC1
binding, competition with immobilised ligand	1 µM	86%	O=C(c1ccc(Nc2ncc(Cl)c(-c3cc4ccccc4s3)n2)cc1)N1CCC(N2CCCC2)CC1
cell-free assay, competition with immobilised ligand	1 µM	100%	C[C@@]1(Cc2ccc(C#N)cc2)C(=O)N(c2cc(Cl)cc(Cl)c2)c2ncc(C(=O)NC3(c4nc(C5CCC5)no4)CC3)n21
binding	1 µM	100%	F[C@@H]1CCN(c2nccc(-c3cnn4ncccc34)n2)C1
